Reference: ChEMBL document CHEMBL4715918, “Syntheses and evaluation of acridone-naphthalimide derivatives for regulating oncogene PDGFR-β expression” (Bioorg Med Chem, 2021)

Tests used:
[1] = Binding affinity to FAM-labeled 5'-biotin-d[TATAGCTATA-HEG-TATAGCTATA]- 3' duplex DNA (unknown origin) by microscale thermophoresis assay
Outline: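 Microscale thermophoresis with DNA held constant at 1 µM. Compound serially diluted 3:4 from 10 µM over 12 points. Samples run in standard glass capillaries with LED and laser power both at 20%. KD derived by fitting.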

[2] = system: Quadruplex DNA; assay: Binding affinity to 5'-biotin-d [GCTGGGAGAAGGGGGGGCGGCGGGGCAGGGAGGGTGGACGC]-3' G4-quadruplex DNA (unknown origin) assessed as change in melting temperature at 10 uM by CD spectroscopy; assay type: nucleic-acid assay
Outline: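 Oligomer 2 µM in Tris-HCl pH 7.4, annealed (95 °C for 5 min, slow cooling, 4 °C overnight). Ligand 10 µM. CD ellipticity followed at 263 nm over 25–95 °C; ΔTm taken against DNA alone.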

[3] = system: MCF7; assay: Antitumour activity against human MCF7 cells xenografted in ip dosed nude BALB/c mouse assessed as tumour growth inhibition administered for 34 days; assay type: functional, organism-based; settings: dose 2.5-10 mg/kg, time 34.0 day
[4] = system: MCF7; assay: Induction apoptosis in human MCF7 cells assessed as early apoptotic cells at 1.25 uM incubated for 24 hrs by Annexin-FTTC/PI staining based flow cytometric analysis (reference value: 0.28%); assay type: functional
[5] = system: MCF7; assay: Induction apoptosis in human MCF7 cells assessed as late apoptotic cells at 1.25 uM incubated for 24 hrs by Annexin-FTTC/PI staining based flow cytometric analysis (reference value: 0%); assay type: functional

SMILES: Cc1ccc2c(c1)c(=O)c1cc(C(=O)NCCCN(C)CCCN3C(=O)c4cccc5c(N6CCN(C)CC6)ccc(c45)C3=O)ccc1n2-c1ccc(C(=O)NCCCN(C)CCCN2C(=O)c3cccc4c(N5CCN(C)CC5)ccc(c34)C2=O)cc1
- Kd [1]: 529 µM
- ΔTm [2]: > 20 °C
- Activity [3]: Dose-dependent effect
- Activity [4]: 7.38%
- Activity [5]: 0.8%
